Among the data in ChEMBL document CHEMBL1124921, “Alpha-diketone and alpha-keto ester derivatives of N-protected amino acids and peptides as novel inhibitors of cysteine and serine proteinases” (J Med Chem, 1990) are Ki values, retold here.

pKi: −log10 of the molar value. Where a SMILES comes first, the peptide text is derived from it. The star is where a group is joined. Cbz = O=C(OCc1ccccc1)* Bounds are passed on as bounds.

One assay addresses Chymotrypsinogen A (Bos taurus, UniProt P00766). Nature of the assay: Inhibition of alpha-chymotrypsin. The method, boiled down:
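Commercial α-chymotrypsin was assayed continuously with N-Suc-Ala-Ala-Pro-Phe-p-nitroanilide as substrate in HEPES buffer instead of Tris. […] Errors under 30%.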

Assay [1] can be described thus: Inhibition of Calpain. On the set-up: species or system Gallus gallus. The method, boiled down: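 Calpain purified from chicken gizzard, run as a continuous enzyme assay following a previously published method. Apparent dissociation constants Ki were derived for competitive inhibition; errors under 30%.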

The term pKi denotes the Ki on a negative log10 scale, so that one unit is a factor of ten. A lower pKi goes with a large Ki. For the molecule `CC(C)[C@H](NC(=O)OCc1ccccc1)C(=O)N[C@H](Cc1ccccc1)C(=O)C(F)(F)F`, the pKi on Chymotrypsinogen A was 4.35; in assay [1] it was below 3.74. The like results for `CC(=O)C(=O)[C@H](Cc1ccccc1)NC(=O)[C@@H](NC(=O)OCc1ccccc1)C(C)C` were, in that order, 6.70 and 6.15. For `O=C(N[C@@H](Cc1ccccc1)C(=O)C(F)(F)F)c1ccccc1`, in that order: 5.64 and below 3.00. For the molecule `CCOC(=O)C(=O)[C@H](Cc1ccccc1)NC(=O)[C@@H](NC(=O)OCc1ccccc1)C(C)C`, the pKi at Chymotrypsinogen A was 7.22; in assay [1], 6.22. Turning to `CC(C)[C@H](NC(=O)OCc1ccccc1)C(=O)N[C@@H](Cc1ccccc1)C(=O)C(F)(F)F`, the negative-log Ki (pKi) is 5.62 on Chymotrypsinogen A and below 3.74 in assay [1]. `COC(=O)C(=O)[C@H](Cc1ccccc1)NC(=O)c1ccccc1`: the negative logarithm of the Ki (pKi) was 6.82 on Chymotrypsinogen A and 3.82 in assay [1].

`CC(=O)C(=O)[C@H](Cc1ccccc1)NC(=O)OCc1ccccc1`: the pKi is 5.92 on Chymotrypsinogen A and 3.60 in assay [1].

For `CCOC(=O)C(=O)[C@H](Cc1ccccc1)NC(=O)OCc1ccccc1`, the pKi was 6.89 on Chymotrypsinogen A and 4.04 in assay [1]. Consider `COC(=O)C(=O)[C@H](Cc1ccccc1)NC(=O)[C@@H](NC(=O)OCc1ccccc1)C(C)C`, for which the results for the negative logarithm of the Ki (pKi) (at Chymotrypsinogen A; in assay [1]) were 7.22 and 6.40, respectively. Turning to `CC(=O)[C@H](Cc1ccccc1)NC(=O)OCc1ccccc1`, in assay [1], the negative-log Ki (pKi) was below 2.70. Take `O=C[C@H](Cc1ccccc1)NC(=O)c1ccccc1`: the negative-log Ki (pKi) at Chymotrypsinogen A is 4.19; in assay [1], 5.40. For `O=C(N[C@@H](Cc1ccccc1)C(=O)C(F)F)c1ccccc1`, in that order: 5.11 and below 3.00. Consider `O=C[C@H](Cc1ccccc1)NC(=O)OCc1ccccc1`, for which the pKi was 3.44 at Chymotrypsinogen A and 5.52 in assay [1]. The like results for `CC(C)[C@H](NC(=O)OCc1ccccc1)C(=O)N[C@H](C=O)Cc1ccccc1` (Cbz-Val-Phe-aldehyde) were, in that order, 4.27 and 8.00.
